Measured values: ChEMBL document CHEMBL3739255, “Novel Series of Dihydropyridinone P2X7 Receptor Antagonists” (J Med Chem, 2015)

How the values were obtained:
[1] = target: Neuropeptide Y receptor type 1 (Homo sapiens) (UniProt P25929); assay: Inhibition of human neuropeptide Y1 receptor at 10 uM by radioligand binding assay
Method in brief: (§1)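 Outsourced broad receptor-screening panel of 78 targets, each tested at a single 10 uM concentration; read-out is percent inhibition. Detailed conditions are given only in the Supporting Information.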

[2] = target: Adrenergic receptor alpha-1 (Rattus norvegicus) (UniProt P15823+P23944+P43140); assay: Inhibition of rat alpha1-adrenoceptor at 10 uM; method in brief: as §1
Rattus norvegicus [3] = species on record: Rattus norvegicus; assay: Inhibition of rat sigma receptor at 10 uM
Method in brief: (§2)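 Single-concentration screen at 10 uM in a commercial 78-receptor panel run by CEREP; results are given as % inhibition.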

[4] = target: Galanin receptor type 2 (Homo sapiens) (UniProt O43603); assay: Inhibition of human galanin receptor 2 at 10 uM by radioligand binding assay; method in brief: as §1
Chain of Galanin receptor type 2 (Homo sapiens) (O43603 whole entry): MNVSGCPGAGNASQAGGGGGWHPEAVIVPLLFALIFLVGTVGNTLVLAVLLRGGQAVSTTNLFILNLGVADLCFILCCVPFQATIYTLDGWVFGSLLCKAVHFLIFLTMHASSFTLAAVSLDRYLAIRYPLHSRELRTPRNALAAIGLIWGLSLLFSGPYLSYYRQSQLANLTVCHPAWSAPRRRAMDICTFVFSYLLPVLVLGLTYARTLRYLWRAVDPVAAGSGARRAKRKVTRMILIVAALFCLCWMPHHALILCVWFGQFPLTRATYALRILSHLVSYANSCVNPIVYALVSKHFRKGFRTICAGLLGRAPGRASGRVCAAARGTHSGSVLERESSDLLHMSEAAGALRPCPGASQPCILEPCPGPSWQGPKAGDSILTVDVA

[5] = Volume of distribution at steady state in rat at 2 mg/kg, po and 0.5 mg/kg, iv administered as single dose; assay type: ADME, organism-based; conditions: in vivo, read-out: Vdss
Method in brief: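 Rats given a single dose, iv 0.5 mg/kg or po 2 mg/kg, with n ≥ 2 per time point. Bioavailability is derived from the po and iv exposures. Vdss is reported in L/kg.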

[6] = target: B2 bradykinin receptor (Homo sapiens) (UniProt P30411); assay: Inhibition of human bradykinin 2 receptor at 10 uM by radioligand binding assay; method in brief: as §1
Chain of B2 bradykinin receptor (Homo sapiens) (P30411 whole entry): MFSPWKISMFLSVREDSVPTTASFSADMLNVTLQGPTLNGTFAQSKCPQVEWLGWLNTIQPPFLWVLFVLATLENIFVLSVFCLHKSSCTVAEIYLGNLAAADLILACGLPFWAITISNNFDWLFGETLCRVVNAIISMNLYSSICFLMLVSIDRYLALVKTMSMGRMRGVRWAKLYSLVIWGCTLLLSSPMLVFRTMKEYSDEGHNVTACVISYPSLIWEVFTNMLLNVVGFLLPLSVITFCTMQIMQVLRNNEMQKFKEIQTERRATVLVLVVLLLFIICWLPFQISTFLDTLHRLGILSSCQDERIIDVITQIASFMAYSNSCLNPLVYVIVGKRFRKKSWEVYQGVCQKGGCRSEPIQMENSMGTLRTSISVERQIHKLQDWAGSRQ

[7] = target: Substance-P receptor (Homo sapiens) (UniProt P25103); assay: Inhibition of human NK1 receptor at 10 uM by radioligand binding assay
Chain of Substance-P receptor (Homo sapiens) (P25103 whole entry): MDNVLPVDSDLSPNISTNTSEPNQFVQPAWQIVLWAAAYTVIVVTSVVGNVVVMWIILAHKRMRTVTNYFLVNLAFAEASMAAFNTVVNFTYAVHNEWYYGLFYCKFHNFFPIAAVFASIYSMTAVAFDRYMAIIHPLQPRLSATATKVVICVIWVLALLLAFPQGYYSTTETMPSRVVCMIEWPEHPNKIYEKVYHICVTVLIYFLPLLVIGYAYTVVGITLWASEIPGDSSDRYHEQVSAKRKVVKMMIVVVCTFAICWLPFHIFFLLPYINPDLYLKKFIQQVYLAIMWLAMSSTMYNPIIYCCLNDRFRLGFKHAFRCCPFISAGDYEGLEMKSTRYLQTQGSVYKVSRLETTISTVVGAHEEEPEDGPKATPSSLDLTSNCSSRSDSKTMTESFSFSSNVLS
Method in brief: (§3)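 Commercial receptor scan across a 78-target panel, with percent inhibition measured at a test concentration of 10 uM.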

[8] = target: D(1A) dopamine receptor (Homo sapiens) (UniProt P21728); assay: Inhibition of human dopamine D1 receptor at 10 uM; method in brief: as §1
Chain of D(1A) dopamine receptor (Homo sapiens) (P21728 whole entry): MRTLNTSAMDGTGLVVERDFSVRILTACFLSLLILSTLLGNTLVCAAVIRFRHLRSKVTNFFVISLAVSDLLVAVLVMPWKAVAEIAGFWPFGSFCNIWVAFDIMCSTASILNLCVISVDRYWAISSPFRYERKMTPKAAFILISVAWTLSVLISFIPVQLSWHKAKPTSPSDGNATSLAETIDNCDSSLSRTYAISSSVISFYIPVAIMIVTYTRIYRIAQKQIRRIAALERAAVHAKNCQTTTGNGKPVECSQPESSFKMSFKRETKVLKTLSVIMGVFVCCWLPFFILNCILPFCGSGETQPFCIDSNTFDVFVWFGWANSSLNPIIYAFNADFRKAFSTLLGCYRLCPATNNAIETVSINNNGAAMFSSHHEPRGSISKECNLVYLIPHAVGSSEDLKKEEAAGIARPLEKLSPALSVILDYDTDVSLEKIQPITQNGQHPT

Liver microsome = assay: Drug metabolism in human liver microsomes assessed as hydrolysis of amide bond; assay type: ADME
[9] = target: Neuropeptide Y receptor type 2 (Homo sapiens) (UniProt P49146); assay: Inhibition of human neuropeptide Y2 receptor at 10 uM by radioligand binding assay; method in brief: as §1
Chain of Neuropeptide Y receptor type 2 (Homo sapiens) (P49146 whole entry): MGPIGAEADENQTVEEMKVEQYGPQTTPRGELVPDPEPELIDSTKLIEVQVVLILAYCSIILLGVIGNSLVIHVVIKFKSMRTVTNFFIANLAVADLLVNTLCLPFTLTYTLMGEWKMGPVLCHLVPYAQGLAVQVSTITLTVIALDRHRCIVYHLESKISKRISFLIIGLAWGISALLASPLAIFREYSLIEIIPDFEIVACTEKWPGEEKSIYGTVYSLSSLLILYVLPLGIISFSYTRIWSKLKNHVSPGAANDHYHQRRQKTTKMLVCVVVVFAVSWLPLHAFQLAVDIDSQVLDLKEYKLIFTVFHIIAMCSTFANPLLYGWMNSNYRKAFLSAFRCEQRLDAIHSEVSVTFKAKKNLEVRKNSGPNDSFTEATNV

Plasma [10] = assay: Metabolic stability in human plasma at 10 uM after 4 hrs by LC/MS/MS analysis; assay type: ADME, cell-free
[11] = Binding affinity to Cytochrome P450 in rat liver microsomes at 10 uM incubated for 30 mins; assay type: ADME; conditions: 0.5 h
Method in brief: (§4)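 Covalent binding in rat and human liver microsomes, run both without and with NADPH.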

Plasma [12] = assay: Metabolic stability in rat plasma at 10 uM after 4 hrs by LC/MS/MS analysis; assay type: ADME, cell-free
[13] = target: Translocator protein (Rattus norvegicus) (UniProt P16257); assay: Inhibition of rat peripheral type benzodiazepine receptor at 10 uM by radioligand binding assay; method in brief: as §2
Chain of Translocator protein (Rattus norvegicus) (P16257 whole entry, looked up): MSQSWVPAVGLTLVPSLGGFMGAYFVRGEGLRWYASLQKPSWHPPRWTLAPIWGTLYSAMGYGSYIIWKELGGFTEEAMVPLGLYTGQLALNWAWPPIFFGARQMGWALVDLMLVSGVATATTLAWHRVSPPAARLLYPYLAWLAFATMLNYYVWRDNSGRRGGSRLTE

[14] = target: Adrenergic receptor alpha-2 (Rattus norvegicus) (UniProt P22086+P19328+P22909); assay: Inhibition of rat alpha2-adrenoceptor at 10 uM; method in brief: as §1
[15] = Metabolic stability in human blood; assay type: ADME; conditions: read-out: Stability (converted)
[16] = target: Substance-K receptor (Homo sapiens) (UniProt P21452); assay: Inhibition of human NK2 receptor at 10 uM by radioligand binding assay; method in brief: as §3
[17] = target: Mu-type opioid receptor (Homo sapiens) (UniProt P35372); assay: Inhibition of human mu opioid receptor at 10 uM by radioligand binding assay; method in brief: as §1
Chain of Mu-type opioid receptor (Homo sapiens) (P35372 whole entry): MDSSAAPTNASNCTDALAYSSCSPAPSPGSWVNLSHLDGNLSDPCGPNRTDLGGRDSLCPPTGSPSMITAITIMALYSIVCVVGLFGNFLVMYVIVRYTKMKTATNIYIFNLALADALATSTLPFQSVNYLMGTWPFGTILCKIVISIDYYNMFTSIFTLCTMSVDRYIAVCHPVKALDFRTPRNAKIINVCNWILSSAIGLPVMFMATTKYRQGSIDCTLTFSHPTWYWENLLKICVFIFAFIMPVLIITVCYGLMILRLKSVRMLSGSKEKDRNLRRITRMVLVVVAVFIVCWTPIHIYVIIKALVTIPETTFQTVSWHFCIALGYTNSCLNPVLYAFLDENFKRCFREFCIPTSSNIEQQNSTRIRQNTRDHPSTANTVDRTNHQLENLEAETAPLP

[18] = target: 5-hydroxytryptamine receptor 7 (Homo sapiens) (UniProt P34969); assay: Inhibition of human 5-HT7 receptor at 10 uM by radioligand binding assay; method in brief: as §3
Chain of 5-hydroxytryptamine receptor 7 (Homo sapiens) (P34969 whole entry): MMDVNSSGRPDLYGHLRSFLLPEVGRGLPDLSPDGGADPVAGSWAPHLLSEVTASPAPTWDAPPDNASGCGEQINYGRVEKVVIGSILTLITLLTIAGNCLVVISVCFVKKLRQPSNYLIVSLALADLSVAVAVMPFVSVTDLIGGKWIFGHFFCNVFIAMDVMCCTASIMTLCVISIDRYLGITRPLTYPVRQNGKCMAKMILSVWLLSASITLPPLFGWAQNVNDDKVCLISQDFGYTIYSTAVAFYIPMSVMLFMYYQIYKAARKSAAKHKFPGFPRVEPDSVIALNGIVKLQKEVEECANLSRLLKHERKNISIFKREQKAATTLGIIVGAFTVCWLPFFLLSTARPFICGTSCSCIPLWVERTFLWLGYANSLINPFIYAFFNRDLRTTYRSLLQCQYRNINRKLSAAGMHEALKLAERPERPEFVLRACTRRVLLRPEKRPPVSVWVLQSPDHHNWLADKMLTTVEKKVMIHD

P2X purinoceptor 7 = target: T1, P2X purinoceptor 7 (Homo sapiens, UniProt Q99572); assay: Antagonist activity at human P2X7R expressed in BzATP-stimulated human 1321N1 cells incubated for 20 mins followed by BzATP stimulation measured every 1 sec for 60 secs followed by 3 sec intervals for 4 mins by FLIPR Ca2+ assay in presence of ionomycin; assay type: cell-based
T1 sequence (Q99572 whole entry): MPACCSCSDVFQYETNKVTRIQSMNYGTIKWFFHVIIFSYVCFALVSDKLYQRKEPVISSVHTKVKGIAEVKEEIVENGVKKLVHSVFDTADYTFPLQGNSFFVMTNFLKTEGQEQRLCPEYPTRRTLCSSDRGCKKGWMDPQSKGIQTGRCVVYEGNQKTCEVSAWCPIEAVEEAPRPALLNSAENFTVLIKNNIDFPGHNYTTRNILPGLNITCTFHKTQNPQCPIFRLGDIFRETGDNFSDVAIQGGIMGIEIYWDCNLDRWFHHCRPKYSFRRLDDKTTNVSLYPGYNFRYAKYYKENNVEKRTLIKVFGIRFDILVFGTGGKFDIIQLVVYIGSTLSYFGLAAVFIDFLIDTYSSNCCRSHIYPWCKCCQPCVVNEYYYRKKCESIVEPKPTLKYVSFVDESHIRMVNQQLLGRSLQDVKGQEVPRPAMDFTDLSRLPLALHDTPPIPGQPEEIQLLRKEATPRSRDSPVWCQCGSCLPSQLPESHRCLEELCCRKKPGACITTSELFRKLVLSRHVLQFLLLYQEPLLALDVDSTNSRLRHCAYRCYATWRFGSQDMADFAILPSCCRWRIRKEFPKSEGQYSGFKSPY
Method in brief: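 1321N1 cells stably expressing human P2X7R, stimulated with BzATP; calcium flux read on FLIPR. IC50 is the mean of n ≥ 2 runs, each including a positive control.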

[19] = Metabolic stability in human plasma; assay type: ADME, cell-free; conditions: read-out: Stability (converted)
Method in brief: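 Compound incubated in human plasma for 4 h and monitored for degradation.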

Hepatocyte = assay: Drug metabolism in human hepatocytes assessed as hydrolysis of amide bond; assay type: ADME, cell-based
[20] = target: Tumor necrosis factor receptor superfamily member 1A (Homo sapiens) (UniProt P19438); assay: Inhibition of human TNFalpha receptor at 10 uM by radioligand binding assay; method in brief: as §1
Chain of Tumor necrosis factor receptor superfamily member 1A (Homo sapiens) (P19438 whole entry): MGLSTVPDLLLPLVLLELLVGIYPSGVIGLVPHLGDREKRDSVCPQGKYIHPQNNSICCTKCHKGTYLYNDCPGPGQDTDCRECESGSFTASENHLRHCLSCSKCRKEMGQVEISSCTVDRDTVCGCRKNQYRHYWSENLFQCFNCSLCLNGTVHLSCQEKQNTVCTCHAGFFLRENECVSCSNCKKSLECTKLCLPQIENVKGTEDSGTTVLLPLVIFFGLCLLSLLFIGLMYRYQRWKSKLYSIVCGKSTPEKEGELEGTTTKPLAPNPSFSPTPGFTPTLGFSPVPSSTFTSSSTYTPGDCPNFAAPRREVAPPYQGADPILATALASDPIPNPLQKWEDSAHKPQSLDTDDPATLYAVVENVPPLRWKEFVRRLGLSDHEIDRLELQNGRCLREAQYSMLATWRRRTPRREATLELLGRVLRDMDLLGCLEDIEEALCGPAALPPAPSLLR

[21] = target: adenosine A3 receptor (Homo sapiens) (UniProt P0DMS8); assay: Inhibition of human adenosine A3 receptor at 10 uM by radioligand binding assay
Chain of adenosine A3 receptor (Homo sapiens) (P0DMS8 whole entry, looked up): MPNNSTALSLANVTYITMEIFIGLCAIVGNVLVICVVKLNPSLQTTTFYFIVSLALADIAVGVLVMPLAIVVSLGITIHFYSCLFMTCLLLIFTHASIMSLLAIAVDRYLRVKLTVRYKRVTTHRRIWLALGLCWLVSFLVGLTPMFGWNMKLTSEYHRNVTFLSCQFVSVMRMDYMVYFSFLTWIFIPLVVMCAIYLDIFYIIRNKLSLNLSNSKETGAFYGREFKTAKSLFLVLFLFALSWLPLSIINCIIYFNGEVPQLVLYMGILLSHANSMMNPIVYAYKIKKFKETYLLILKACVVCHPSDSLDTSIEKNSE

[22] = target: Prostaglandin E2 receptor EP4 subtype (Homo sapiens) (UniProt P35408); assay: Inhibition of human prostanoid EP4 receptor at 10 uM by radioligand binding assay; method in brief: as §1
Chain of Prostaglandin E2 receptor EP4 subtype (Homo sapiens) (P35408 whole entry): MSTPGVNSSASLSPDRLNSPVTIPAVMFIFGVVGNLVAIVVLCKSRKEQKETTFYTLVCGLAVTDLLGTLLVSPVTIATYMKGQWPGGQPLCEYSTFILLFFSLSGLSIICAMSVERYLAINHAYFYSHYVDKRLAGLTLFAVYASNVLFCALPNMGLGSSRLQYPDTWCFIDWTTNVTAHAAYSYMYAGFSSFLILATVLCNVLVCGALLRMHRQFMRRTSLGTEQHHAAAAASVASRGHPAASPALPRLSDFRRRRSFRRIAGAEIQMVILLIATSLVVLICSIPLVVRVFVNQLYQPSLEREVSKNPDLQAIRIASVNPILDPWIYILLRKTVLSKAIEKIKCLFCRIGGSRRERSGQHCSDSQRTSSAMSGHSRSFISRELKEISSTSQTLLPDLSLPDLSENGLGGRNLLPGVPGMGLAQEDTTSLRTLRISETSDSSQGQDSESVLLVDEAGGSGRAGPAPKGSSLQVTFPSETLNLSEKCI

[23] = target: Glucocorticoid receptor (Homo sapiens) (UniProt P04150); assay: Inhibition of human glucocorticoid receptor at 10 uM by radioligand binding assay; method in brief: as §1
[24] = Binding affinity to Cytochrome P450 in human liver microsomes at 10 uM incubated for 30 mins; assay type: ADME; conditions: 0.5 h; method in brief: as §4
Rattus norvegicus [25] = species on record: Rattus norvegicus; assay: Inhibition of rat Voltage-gated potassium channel at 10 uM; method in brief: as §1
Rattus norvegicus [26] = species on record: Rattus norvegicus; assay: Inhibition of rat L-type calcium channel verapamil binding site at 10 uM; method in brief: as §1
[27] = target: Muscarinic acetylcholine receptor M1 (Homo sapiens) (UniProt P11229); assay: Inhibition of human muscarinic M1 receptor at 10 uM; method in brief: as §1
[28] = target: Small conductance calcium-activated potassium channel (Rattus norvegicus) (UniProt P70604+P70606+P70605); assay: Inhibition of rat small conductance calcium-activated potassium channel at 10 uM by radioligand binding assay; assay type: protein assay; method in brief: as §2
Rattus norvegicus [29] = species on record: Rattus norvegicus; assay: Inhibition of rat P2Y purinoceptor at 10 uM by radioligand binding assay; method in brief: as §1

Chain of Neuropeptide Y receptor type 1 (Homo sapiens) (P25929 whole entry): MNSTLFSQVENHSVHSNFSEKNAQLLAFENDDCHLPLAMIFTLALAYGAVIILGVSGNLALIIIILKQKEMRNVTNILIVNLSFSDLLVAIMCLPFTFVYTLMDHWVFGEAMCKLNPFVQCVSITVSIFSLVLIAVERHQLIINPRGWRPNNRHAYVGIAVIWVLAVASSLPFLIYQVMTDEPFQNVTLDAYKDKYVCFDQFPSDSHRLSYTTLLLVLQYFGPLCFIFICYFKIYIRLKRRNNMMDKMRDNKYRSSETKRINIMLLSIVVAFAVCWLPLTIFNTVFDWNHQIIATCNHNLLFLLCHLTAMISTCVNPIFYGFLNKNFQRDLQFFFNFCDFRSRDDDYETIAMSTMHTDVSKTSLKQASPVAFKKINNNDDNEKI

inhibition [1]: < 30%
inhibition [2]: < 30%
inhibition (Rattus norvegicus [3]): < 30%
inhibition [4]: < 30%
Vd [5]: 2.2 L/kg
inhibition [6]: < 30%
inhibition [7]: < 30%
inhibition [8]: < 30%
Stability (Liver microsome): Stable
inhibition [9]: < 30%
Stability (Plasma [10]): Stable
PB [11]: Not Active
Stability (Plasma [12]): Stable
inhibition [13]: < 30%
inhibition [14]: < 30%
half-life [15]: 3 h
inhibition [16]: < 30%
inhibition [17]: < 30%
inhibition [18]: < 30%
IC50 (P2X purinoceptor 7): 23 nM
half-life [19]: 4 h
Stability (Hepatocyte): Stable
inhibition [21]: < 30%
inhibition [22]: < 30%
inhibition [23]: < 30%
PB [24]: Not Active
inhibition (Rattus norvegicus [25]): < 30%
inhibition (Rattus norvegicus [26]): < 30%
inhibition [27]: < 30%
inhibition [28]: < 30%
inhibition (Rattus norvegicus [29]): < 30%
Compound: Cc1cc(Cl)c(OCCO)cc1NC(=O)C1=CNC(=O)C[C@H]1c1ccc(F)cc1
inhibition [20]: < 30%
